One may read the IC90 as the point of the concentration-response curve where the effect stands at 90%. A low value points to an effect from little substance. For orientation: Ki means the dissociation constant of the complex between target and ligand, obtained from inhibition or displacement. Read a low Ki as higher affinity.

For one test, the system named is MT2. Kind of test: Concentration required to reduce HIV viral RNA concentration by 90% in MT-2 cells infected with HIV-1RF was determined. The settings on record: Homo sapiens.
Test [1] deals with Human immunodeficiency virus type 1 protease (Human immunodeficiency virus 1, UniProt Q72874). Kind of test: Binding affinity against HIV protease. Put shortly:
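HIV protease inhibition measured as cleavage of a fluorescent substrate, with the cleavage products quantified by HPLC. Ki values were derived from this assay.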

The subject of test [2] is Human immunodeficiency virus type 1 (RF/HAT ISOLATE). Kind of test: Reduction in HIV viral RNA concentration by 90% in MT-2 cells infected with HIV-1RF. Format: functional. The settings on record: Human immunodeficiency virus 1, RF, MT2. The method in brief: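 MT-2 cells infected with HIV-1RF; viral RNA transcript accumulation measured 3 days post-infection; value is the compound concentration lowering viral RNA by 90% from the reference level.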

As to `O=C1N(Cc2ccccc2)[C@@H](Cc2ccccc2)C(O)[C@H](Cc2ccccc2)N1Cc1ccccc1`, in the test on MT2, the 90% effect concentration (IC90) was found to be 80000 nM.

Consider `NC(=O)c1cccc(CN2C(=O)N(Cc3cccc(C(N)=O)c3)[C@H](Cc3ccccc3)[C@H](O)[C@H]2CCc2ccccc2)c1`, for which affinity in test [1] was put at a Ki of 0.088 nM. In test [2], this compound yielded an IC90 of 35 nM.

The compound `N=C(NO)c1cccc(CN2C(=O)N(Cc3cccc(/C(N)=N/O)c3)[C@H](CCc3ccccc3)[C@@H](O)[C@H]2Cc2ccccc2)c1` yielded an IC90 in test [2] of 49 nM.

The compound `CNc1cccc(CN2C(=O)N(Cc3cccc(NC)c3)[C@H](Cc3ccccc3)[C@H](O)[C@H]2CCc2ccccc2)c1` came in with an inhibitory constant (Ki) in test [1] of 4.9 nM. The IC90 in test [2] worked out at 328 nM.

In test [1], `O=C1N(Cc2cccc(CO)c2)[C@H](CCc2ccccc2)[C@@H](O)[C@@H](Cc2ccccc2)N1Cc1cccc(CO)c1` returned an inhibition constant (Ki) of 0.49 nM. Also, the IC90 in test [2] came out at 109 nM.

Turning to `Nc1cc(CN2C(=O)N(Cc3ccc(F)c(N)c3)[C@H](Cc3ccccc3)[C@H](O)[C@H]2CCc2ccccc2)ccc1F`, the Ki in test [1] was determined as 0.25 nM. In test [2], this compound came in with a 90% effect concentration (IC90) of 36 nM.

In test [1], `O=C1N(Cc2cccc(O)c2)[C@H](CCc2ccccc2)[C@@H](O)[C@@H](Cc2ccccc2)N1Cc1cccc(O)c1` had a Ki of 0.3 nM. Also, the IC90 in test [2] worked out at 115 nM.

For the compound `NC(=O)c1cc(CN2C(=O)N(Cc3ccc(F)c(C(N)=O)c3)[C@H](Cc3ccccc3)[C@H](O)[C@H]2CCc2ccccc2)ccc1F`, the inhibition constant Ki in test [1] stood at 1.4 nM. The same compound gave an IC90 in test [2] of 490 nM.

In turn, `O=C1N(Cc2ccc3ccccc3c2)C(Cc2ccccc2)P(=O)(O)C(Cc2ccccc2)N1Cc1ccc2ccccc2c1` (stereo unspecified) yielded an IC90 in the test with MT2 of 260 nM.

On to `N#Cc1cccc(CN2C(=O)N(Cc3cccc(C#N)c3)[C@@H](Cc3ccccc3)[C@@H](O)[C@@H]2CCc2ccccc2)c1`, for which the Ki in test [1] stood at 8000 nM. In test [2], this compound yielded a 90% effect concentration (IC90) of more than 5000 nM.

`COC(=O)c1ccc(CN2C(=O)N(Cc3ccc(C(=O)OC)cc3)[C@H](Cc3ccccc3)[C@H](O)[C@H]2CCc2ccccc2)cc1` showed an inhibition constant (Ki) in test [1] of 1970 nM. Besides, in test [2], the IC90 was more than 5000 nM.

As for `NC(=O)c1cccc(CN2C(=O)N(Cc3cccc(C(N)=O)c3)[C@@H](Cc3ccccc3)[C@@H](O)[C@@H]2CCc2ccccc2)c1`, in test [1], affinity was put at a Ki of 4800 nM. Further, in test [2], the 90% effect concentration (IC90) is more than 5000 nM.

Compound `COC(=O)c1cccc(CN2C(=O)C(=O)N(Cc3cccc(C(=O)OC)c3)[C@H](Cc3ccccc3)[C@H](O)[C@H]2CCc2ccccc2)c1` had a Ki in test [1] of 40 nM.

Consider `COC(=O)c1cccc(CN2C(=O)N(Cc3cccc(C(=O)OC)c3)[C@H](Cc3ccccc3)[C@H](O)[C@H]2CCc2ccccc2)c1`, for which, in test [2], the IC90 is more than 5000 nM.

On to `N=C(NO)c1cccc(CN2C(=O)N(Cc3cccc(/C(N)=N\O)c3)[C@@H](CCc3ccccc3)[C@H](O)[C@@H]2Cc2ccccc2)c1`, for which the IC90 in test [2] was more than 5000 nM.

Take `O=C1N(Cc2ccc(CO)cc2)[C@H](CCc2ccccc2)[C@@H](O)[C@@H](Cc2ccccc2)N1Cc1ccc(CO)cc1`: in test [1], the Ki turned out to be 2.5 nM. Moreover, the IC90 in test [2] came out at 3600 nM.

In turn, `O=C1N[C@H](CCc2ccccc2)[C@@H](O)[C@@H](Cc2ccccc2)N1` displayed an IC90 in test [2] of more than 5000 nM.

`O=C1N(CC2CC2)[C@H](CCc2ccccc2)[C@@H](O)[C@@H](Cc2ccccc2)N1CC1CC1` yielded an inhibition constant (Ki) in test [1] of 3.8 nM. The compound also showed an IC90 in test [2] of 5200 nM.

The compound `Nc1cccc(CN2C(=O)N(Cc3cccc(N)c3)[C@H](Cc3ccccc3)[C@H](O)[C@H]2CCc2ccccc2)c1` had a Ki in test [1] of 1.7 nM. The compound further had an IC90 in test [2] of 365 nM.

`O=C1N(Cc2cccc(O)c2)[C@H](Cc2ccccc2)C(O)[C@@H](Cc2ccccc2)N1Cc1cccc(O)c1`: in test [1], the affinity corresponds to a Ki of 33 nM.

Regarding `N#Cc1cccc(CN2C(=O)N(Cc3cccc(C#N)c3)[C@H](Cc3ccccc3)[C@H](O)[C@H]2CCc2ccccc2)c1`, in test [1], the inhibitory constant (Ki) came out at 11 nM. This compound displayed an IC90 in test [2] of 1600 nM.

Regarding `Nc1ccc(CN2C(=O)N(Cc3ccc(N)c(F)c3)[C@H](Cc3ccccc3)[C@H](O)[C@H]2CCc2ccccc2)cc1F`, in test [1], the Ki came to 8 nM. It took 540 nM to reach the 90% level in test [2] (IC90).

`O=C1N(Cc2ccccc2)[C@H](CCc2ccccc2)[C@@H](O)[C@@H](Cc2ccccc2)N1Cc1ccccc1` yielded an inhibitory constant (Ki) in test [1] of 15 nM. Also, the 90% effect level in test [2] (IC90) was put at 2800 nM.

In the case of `COC(=O)c1cccc(CN2C(=O)N(Cc3cccc(C(=O)OC)c3)[C@@H](Cc3ccccc3)[C@@H](O)[C@@H]2CCc2ccccc2)c1`, the 90% effect concentration (IC90) in test [2] is more than 5000 nM.

In test [1], `O=C1N(Cc2cccc(CO)c2)[C@@H](CCc2ccccc2)[C@H](O)[C@H](Cc2ccccc2)N1Cc1cccc(CO)c1` showed a Ki of 550 nM. The concentration for an effect of 90% (IC90) in test [2] is more than 5000 nM.

For the origin of these results see ChEMBL document CHEMBL1130044, “Design, synthesis, and evaluation of tetrahydropyrimidinones as an example of a general approach to nonpeptide HIV protease inhibitors” (J Med Chem, 1997).
